PubChem BioAssay
The source made the active and inactive calls.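 Rule for the calls, unless noted: active = visually confirmed hit in the image check and inhibition above 20%; inconclusive = visually confirmed hit but inhibition not above 20%; inactive = no visual hit in the image check.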

Assays:
[1] = inhibitors of TNFa-induced NFkB p65 translocation, primary screen, imaging, HUVEC, MLSMR starter and 10KST1 sets (AID 438;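 active = inhibition above 20% together with a positive visual image hit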;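 note: compound added about 3h40 before a 20 min TNFalpha stimulation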;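 for inhibition: signal is the nuclear over cytoplasmic p65 intensity ratio per well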); conditions: HUVEC TNFa-induced p65 nuclear translocation; cell count: measured here: nuclei count (cytotoxicity indicator), at 2.08 µM; inhibition: at 2 µM, stronger effect = higher value, 0% TNFa-plus-vehicle, 100% no-TNFa wells
[2] = reduction of polyQ htt aggregates in cells – imaging, exon1htt(103Q)mCFP cells, high-content imaging, primary screen (AID 483;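 active = visual image review flags a hit and inhibition of aggregation exceeds 20%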;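 note: compound exposure lasted 3 days before fixation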;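 for nuclei count: percent of the per-plate median nuclei count of sample wells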); conditions: exon1htt(103Q)mCFP cell line, aggregate imaging, at 2 µM; inhibition of aggregation: stronger effect = higher value; nuclei count: measured here: cell count, toxicity
[3] = endothelial E-selectin expression blockers – imaging, HUVEC, immunofluorescence, MLSMR starter and 10KST1 sets, primary screen (AID 487); conditions: HUVEC TNFalpha-induced E-selectin immunofluorescence imaging, at 2 µM; inhibition: stronger effect = higher value; nuclei count: measured here: cell number, toxicity;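 for inhibition: signal is fraction of cell area covered by stained E-selectin grains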;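 for nuclei count: 100% = median nuclei count of all wells on the same plate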
[4] = biological target: Voltage-gated potassium channel subunit beta-2 (Rattus norvegicus) (UniProt P62483); test: inhibitors of rat Kvbeta2 reductase activity – biochemical, NADPH fluorescence, primary screen (AID 622;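 active = fluorescence slope higher than the sample average by over 3 SD, cut at about -0.22 in these data, passing the limit was not always enough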;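 note: slope of raw intensity against log time taken from 70 to 1610 s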); conditions: recombinant KvBeta, 4-cyanobenzaldehyde reduction, at 10 µM, stronger effect = higher value
[5] = biological target: Voltage-gated potassium channel subunit beta-2 (Rattus norvegicus) (UniProt P62483); test: enhancers of rat Kvbeta2 NADPH turnover – biochemical, NADPH fluorescence, primary screen (AID 623;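 active = NADPH fluorescence slope more negative than the mean of all samples by about 3 SD, 99.7% confidence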;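 note: fluorescence intensity change per second fitted from 20 to 320 s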); conditions: Recombinant KvBeta, NADPH fluorescence decrease slope, 10 min; at 10 µM; stronger effect = lower value
[6] = biological target: Muscarinic acetylcholine receptor M4 (Homo sapiens) (UniProt P08173); test: M4-linked GIRK flux change, two-sided – cell-based, HEK293 M4/GIRK, thallium flux, BTC-AM, M4 allosteric agonist project, primary screen (AID 625;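 active = fluorescence slope after compound addition differing from the mean of all tested samples at 99.7% confidence, mostly higher but some lower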;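 note: thallium influx through GIRK channels coupled to M4 in HEK293 cells with BTC-AM dye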); conditions: at 10 µM, actives lie on both sides
In short: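 Material: M4/GIRK1/GIRK2 stable HEK293 cell line. Medium: pH 7.3 thallium assay buffer. Dosing: single compound concentration, 10 µM final. Schedule: 1 h dye loading, 2 min kinetic read. Measured by: kinetic fluorescence with BTC-AM dye. Read-out: post-addition slope, 15–24 s, of baseline-normalized fluorescence. Benchmarks: carbachol and DMSO controls.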

[7] = blockers of RIG-like receptor reporter activation – cell-based, Sendai virus stimulus, luciferase, 10K MLSCN set, TLR/RLR signaling modifier project, primary screen (AID 602276;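 active = inhibition at or above 50% at 10 µM; inactive = inhibition below 50%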;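 note: firefly luciferase from ISG56 promoter only with Renilla not read in this screen; 0% = Sendai virus plus DMSO and 100% = medium plus DMSO without virus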); conditions: HEK293 RL24 IRF3 luciferase reporter, at 10 µM, stronger effect = higher value
[8] = TLR3 IRF3 reporter activation blockers – cell-based, poly I:C stimulus, luciferase, 10K MLSCN set, primary screen (AID 602277;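 active = inhibition of the reporter signal at or above 50%; inactive = inhibition below 50%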); conditions: HEK293-TLR3 RL24 IRF3 luciferase reporter, at 10 µM, stronger effect = higher value

Voltage-gated potassium channel subunit beta-2 (Rattus norvegicus), sequence (P62483 whole entry, looked up): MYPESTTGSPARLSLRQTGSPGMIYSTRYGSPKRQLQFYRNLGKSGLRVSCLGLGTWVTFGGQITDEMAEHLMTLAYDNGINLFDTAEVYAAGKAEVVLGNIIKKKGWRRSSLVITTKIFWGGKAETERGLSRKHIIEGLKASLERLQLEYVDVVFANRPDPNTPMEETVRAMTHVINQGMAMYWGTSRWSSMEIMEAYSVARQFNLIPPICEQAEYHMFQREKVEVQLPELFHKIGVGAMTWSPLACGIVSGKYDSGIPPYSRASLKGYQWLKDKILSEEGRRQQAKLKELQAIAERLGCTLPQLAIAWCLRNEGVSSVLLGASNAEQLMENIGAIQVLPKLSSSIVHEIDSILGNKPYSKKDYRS
Muscarinic acetylcholine receptor M4 (Homo sapiens), sequence (P08173 whole entry, looked up): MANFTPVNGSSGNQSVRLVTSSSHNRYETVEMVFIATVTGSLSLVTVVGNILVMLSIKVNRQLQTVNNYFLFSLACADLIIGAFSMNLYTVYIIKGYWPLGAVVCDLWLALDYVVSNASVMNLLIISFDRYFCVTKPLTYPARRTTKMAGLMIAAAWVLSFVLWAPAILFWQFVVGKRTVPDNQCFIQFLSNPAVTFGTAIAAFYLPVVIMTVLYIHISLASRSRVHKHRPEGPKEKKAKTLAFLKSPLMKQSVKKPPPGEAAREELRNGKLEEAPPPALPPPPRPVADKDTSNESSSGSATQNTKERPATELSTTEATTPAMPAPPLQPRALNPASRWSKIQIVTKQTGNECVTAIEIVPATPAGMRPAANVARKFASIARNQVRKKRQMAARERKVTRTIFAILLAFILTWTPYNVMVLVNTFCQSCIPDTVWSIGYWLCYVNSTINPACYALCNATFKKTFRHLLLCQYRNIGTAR

| SMILES | cell count [1] | inhibition [1] | inhibition of aggregation [2] | nuclei count [2] | inhibition [3] | nuclei count [3] | fluorescence slope [4] | NADPH fluorescence slope [5] | fluorescence slope [6] | inhibition [7] | inhibition [8] |
| --- | --- | --- | --- | --- | --- | --- | --- | --- | --- | --- | --- |
| O=c1cc(COn2nnc3ccc(C(F)(F)F)cc32)nc2sccn12 | 379 | -22% (inactive) | -2.2% (inactive) | 109% | -51.6% (inactive) | 141% | -0.478 (inactive) | 3.2e-05 (inactive) | 0.00817 (inactive) | -2.54% (inactive) | 14.9% (inactive) |
| CC(=O)Nc1c(Cl)n(C(C)=O)c2ccccc12 | 432 | -1% (inactive) | -9.1% (inactive) | 100% | -3.8% (inactive) | 103% | -0.304 (inactive) | -2.6e-05 (inactive) | 0.00935 (inactive) | 27.6% (inactive) | 21% (inactive) |
| Cc1ccc(S(=O)(=O)N[C@@H](C)C(=O)N2CCC(C(=O)N3CCC[C@H]3C(=O)O)CC2)cc1 | 361 | 3.6% (inactive) | -14.8% (inactive) | 102% | -59.3% (inactive) | 129% | -0.406 (inactive) | 7.4e-05 (inactive) | 0.00591 (inactive) | 2.84% (inactive) | 13% (inactive) |
| O=C(c1ccco1)N1CCN(C(=O)C2CCN(S(=O)(=O)c3cccc4nsnc34)CC2)CC1 | 549 | 9.4% (inactive) | 5.1% (inactive) | 104% | 8.2% (inactive) | 96.4% | -0.468 (inactive) | 0.000197 (inactive) | 0.00637 (inactive) | 8.36% (inactive) | 18.1% (inactive) |
| O=C(CP(=O)(c1ccccc1)c1ccccc1)N1CCCCC1 | 378 | 6.6% (inactive) | -16% (inactive) | 105% | -29.8% (inactive) | 107% | -0.528 (inactive) | -1.9e-05 (inactive) | 0.00576 (inactive) | 18% (inactive) | 22.1% (inactive) |
| N#CCc1nc(CSc2nc3ccccc3s2)cs1 | 347 | -4.4% (inactive) | -7.5% (inactive) | 98% | -27.5% (inactive) | 114% | -0.551 (inactive) | -2.5e-05 (inactive) | 0.0089 (inactive) | -24.2% (inactive) | -87.8% (inactive) |
| CSc1nnc2c3ccccc3n(CCc3ccccc3)c2n1 | 665 | -0.5% (inactive) | 20.5% (inactive) | 83.8% | 19.4% (inactive) | 104% | -0.342 (inactive) | 1.9e-05 (inactive) | 0.00531 (inactive) | -13.2% (inactive) | -163% (inactive) |
| Cc1ccc(NCc2nnc(SCC(=O)NCc3ccco3)n2CC2CCCO2)cc1Cl (stereo not drawn) | 331 | -11.8% (inactive) | 13.3% (inactive) | 80.1% | 4.6% (inactive) | 106% | -0.505 (inactive) | 2.3e-05 (inactive) | 0.00472 (inactive) | -1.38% (inactive) | -3.61% (inactive) |
| COc1ccccc1OC(=O)c1ccc2nsnc2c1 | 623 | -11.4% (inactive) | 25% (inactive) | 87.8% | -75.4% (inactive) | 103% | -0.585 (inactive) | -5.9e-05 (inactive) | 0.00471 (inactive) | 9.79% (inactive) | 99.7% (active) |
| O=c1c2c(nc3nc(CCc4ccccc4)[nH]n13)CCC2 | 344 | 6.7% (inactive) | -5.3% (inactive) | 97.5% | -59.4% (inactive) | 105% | -0.527 (inactive) | -1.7e-05 (inactive) | 0.00459 (inactive) | 16.2% (inactive) | 19.5% (inactive) |
| O=S(=O)(CCOc1ccccc1)c1nc2ccccc2[nH]1 | 332 | -11.8% (inactive) | -12.8% (inactive) | 99.9% | -77.3% (inactive) | 106% | -0.566 (inactive) | -9e-05 (inactive) | 0.00411 (inactive) | 19.7% (inactive) | 13.7% (inactive) |
| COc1cccc(C(=O)Nc2cccc(C(=O)N3CCOCC3)c2)c1 | 354 | 1.6% (inactive) | 0.9% (inactive) | 76% | -121% (inactive) | 95% | -0.564 (inactive) | -3.3e-05 (inactive) | 0.00825 (inactive) | 3.67% (inactive) | 1.87% (inactive) |
| COc1ccc(CNC(=O)c2cc(-c3ccc(OC)c(OC)c3)on2)cc1 | 383 | -7.2% (inactive) | 2% (inactive) | 104% | 21.5% (inactive) | 110% | -0.206 (inactive) | -1.8e-05 (inactive) | 0.00919 (inactive) | 15.2% (inactive) | -6.13% (inactive) |
| Cc1cc(NC(=O)c2ccccc2Oc2ccccc2)no1 | 708 | -0.2% (inactive) | 23.9% (inactive) | 102% | 23.9% (inactive) | 101% | -0.532 (inactive) | -6.9e-05 (inactive) | 0.00465 (inactive) | 12.4% (inactive) | 9.02% (inactive) |
| O=C(CN1C(=O)COc2ccccc21)NCCCN1CCN(Cc2ccccc2)CC1 | 470 | -2.6% (inactive) | 0.5% (inactive) | 91.9% | -131% (inactive) | 232% | -0.581 (inactive) | -8.3e-06 (inactive) | 0.00512 (inactive) | -9.51% (inactive) | -8.02% (inactive) |
| COCc1cc(C)c2c(N)c(C#N)sc2n1 | 549 | 2.2% (inactive) | -26% (inactive) | 60.8% | 22.2% (inactive) | 108% | -0.324 (inactive) | 2.3e-06 (inactive) | 0.00504 (inactive) | -19.7% (inactive) | -33.5% (inactive) |
| Cc1ccnc(NC(=O)Nc2ccc(F)cc2)c1 | 478 | 8.1% (inactive) | 9.2% (inactive) | 98.7% | -266% (inactive) | 126% | -0.567 (inactive) | -9.3e-06 (inactive) | 0.0057 (inactive) | -59.1% (inactive) | -110% (inactive) |
| CCOc1ccc(OCC)c2sc(C)nc12 | 339 | 2.4% (inactive) | 8.2% (inactive) | 102% | 1% (inactive) | 106% | -0.591 (inactive) | -5.9e-05 (inactive) | 0.00571 (inactive) | 12.4% (inactive) | -8.47% (inactive) |
| CCCN(CCC)C(=O)CSc1nc2ccccc2c(=O)n1C1CCCC1 | 475 | 3% (inactive) | -13.4% (inactive) | 93.4% | -7.5% (inactive) | 117% | -0.452 (inactive) | -1.1e-05 (inactive) | 0.00476 (inactive) | 15.9% (inactive) | 10.1% (inactive) |
| CCOC(=O)c1c(C)oc2ccc(O)c(CN(C)C)c12 | 663 | 1.9% (inactive) | 16.5% (inactive) | 105% | -211% (inactive) | 108% | -0.551 (inactive) | -6.7e-06 (inactive) | 0.00733 (inactive) | 8.53% (inactive) | 20% (inactive) |
| CCNc1oc(COc2ccccc2F)nc1C#N | 318 | 14.7% (inactive) | -13.4% (inactive) | 106% | -8.8% (inactive) | 94.1% | -0.578 (inactive) | -2.3e-07 (inactive) | 0.00601 (inactive) | 0.938% (inactive) | -48.6% (inactive) |
| CN(c1cccc(NS(=O)(=O)c2cccs2)c1)S(C)(=O)=O | 427 | 2.4% (inactive) | -15.2% (inactive) | 110% | -5% (inactive) | 109% | -0.446 (inactive) | -2.2e-06 (inactive) | 0.00491 (inactive) | 21.9% (inactive) | 15.4% (inactive) |
| Cc1ccc(NC(=O)CSc2nnc(CSc3nc(C)cc(C)n3)n2Cc2ccco2)c(C)c1 | 655 | 1.6% (inactive) | 1.3% (inactive) | 79.3% | -23.6% (inactive) | 108% | -0.454 (inactive) | 5.9e-05 (inactive) | 0.0102 (inactive) | -22% (inactive) | -4.45% (inactive) |
| CC1=C(C#N)C(c2ccoc2)C(C(=O)OCc2ccccc2)=C(N)S1 (stereo not drawn) | 482 | 1% (inactive) | -13.3% (inactive) | 84.8% | -90% (inactive) | 102% | -0.524 (inactive) | -0.000129 (inactive) | 0.0045 (inactive) | 9.67% (inactive) | 11.7% (inactive) |
| COC(=O)c1sc(S(=O)(=O)Nc2ccc3cn[nH]c3c2)c(C(=O)OC)c1C | 392 | 1% (inactive) | 23.4% (inactive) | 80% | -83.8% (inactive) | 100% | -0.533 (inactive) | 5.3e-06 (inactive) | 0.0043 (inactive) | 13.4% (inactive) | 31.2% (inactive) |
| CCc1ccc(NS(=O)(=O)c2ccc3[nH]cc(C(=O)N4CCCCC4)c(=O)c3c2)cc1 | 672 | 13.7% (inactive) | 14.2% (inactive) | 86% | 2.5% (inactive) | 81.2% | -0.562 (inactive) | -5.7e-05 (inactive) | 0.00784 (inactive) | 20.2% (inactive) | 24.4% (inactive) |
| COC(=O)c1cc(Br)c(=O)n(CCC2=CCCCC2)c1 | 559 | 0% (inactive) | -16.7% (inactive) | 110% | 6.3% (inactive) | 122% | -0.497 (inactive) | 9.3e-05 (inactive) | 0.00488 (inactive) | -1.92% (inactive) | 9.19% (inactive) |
| O=C(O)C1CC(=O)N(c2ccc(OCc3c(F)cccc3Cl)cc2)C1 (stereo not drawn) | 571 | -18.3% (inactive) | -13% (inactive) | 100% | -18.6% (inactive) | 116% | -0.568 (inactive) | -2.6e-05 (inactive) | 0.0057 (inactive) | 4.5% (inactive) | 17.3% (inactive) |
